According to ChEMBL document CHEMBL1140030, “Spin trapping experiments with different carbamoyl-substituted EMPO derivatives” (Bioorg Med Chem, 2008):

How the values were obtained:
[1] = Partition coefficient, P in n-octanol/phosphate buffer at pH 7.0
[2] = Antioxidant spin trapping activity assessed as hydroxyl radical adducts formation by Fenton system; format: physicochemical
Method in brief: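 Hydroxyl adducts: spin trap (40 mM, initial) with Fenton mix of FeSO4 (1 mM), EDTA (2 mM), H2O2 (0.2%); after 10 s diluted 1:1 with 300 mM phosphate buffer pH 7.4 containing 20 mM DTPA; ESR at sweep 80 G, modulation 0.21 G, microwave 20 mW, time constant 0.08 s, gain 2×10^4, 57 G/min.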

[3] = Antioxidant spin trapping activity assessed as alkoxyl radical adducts formation from ethanol; format: physicochemical
Method in brief: (§1)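 Alkoxyl adducts by nucleophilic addition: spin trap (1 M, init. conc., in methanol or ethanol) incubated 10 s with FeCl3 (2 mM in the alcohol), then stopped by 1:20 dilution with phosphate buffer (0.3 M, pH 7.4, 20 mM DTPA); ESR recorded at 9.7 GHz, sweep width 80 G.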

[4] = Antioxidant spin trapping activity assessed as carbon centered radical adduct formation from methanol; format: physicochemical
Method in brief: (§2)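 Fenton-type generation of alcohol-derived carbon radicals: spin trap (40 mM, init. conc.), FeSO4 (1 mM), EDTA (2 mM), H2O2 (0.2%) in methanol or ethanol/water; stopped after 10 s by 1:1 dilution with 300 mM phosphate buffer pH 7.4 containing 20 mM DTPA; ESR: sweep 80 G, modulation 0.21 G, 20 mW, gain 4×10^4, 57 G/min.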

[5] = Antioxidant spin trapping activity assessed as carbon centered radical adduct formation from ethanol; format: physicochemical
Method in brief: as §2

[6] = Antioxidant spin trapping activity assessed as carbon centered radical adduct formation from formate; format: physicochemical
Method in brief: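 CO2 anion radical adducts: spin trap (40 mM, init. conc.) with FeSO4 (1 mM), EDTA (2 mM), H2O2 (0.2%) in aqueous sodium formate (200 mM); reaction stopped after 10 s by 1:1 dilution into 300 mM phosphate buffer pH 7.4 with 20 mM DTPA, then ESR spectrum recorded (sweep width 80 G).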

[7] = Antioxidant spin trapping activity assessed as alkoxyl radical adducts formation from methanol; format: physicochemical
Method in brief: as §1

Row | SMILES | P [1] | Activity [2] | Activity [3] | Activity [4] | Activity [5] | Activity [6] | Activity [7]
1 | CCCC1(C(N)=O)CCC=[N+]1[O-] (stereo unspecified) | 0.211 | Active | Active | Active | Active | Active | –
2 | CCC1(C(N)=O)CCC=[N+]1[O-] (stereo unspecified) | 0.056 | Active | – | – | – | Active | –
3 | CCCCCC1(C(N)=O)CCC=[N+]1[O-] (stereo unspecified) | 2.72 | Active | Active | Active | Active | Active | Active
4 | CCCCC1(C(N)=O)CCC=[N+]1[O-] (stereo unspecified) | 0.668 | Active | – | – | – | Active | –

Second part, the molecule after the results:

Row | P [1] | Activity [2] | Activity [3] | Activity [4] | Activity [5] | Activity [6] | Activity [7] | SMILES
5 | 0.15 | – | – | – | – | – | – | CCOC(=O)C1(C)CCC=[N+]1[O-] (stereo unspecified)
6 | 0.016 | – | – | – | – | – | – | CC1(C(N)=O)CCC=[N+]1[O-] (stereo unspecified)
